The values that follow come from article PMC2911241 (Letters in drug design & discovery, 2010).

The structures appear in SMILES notation. Some results are limits rather than exact numbers.

As a reminder, the IC50 is the point on the concentration scale where inhibition reaches its midpoint.

Assay [1] has as its system human chronic myelogenous K562 leukemia cells. The assay is described as follows: Cell proliferation analysis, K562 cells. Type of assay: cell-based. The settings on record: for IC50: Homo sapiens, K562, 24 h, read-out: IC50 K562. In outline: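 K562 cells grown in RPMI 1640 with 10% FCS, 2 mM L-glutamine, […] and penicillin/streptomycin at 37°C, 5% CO2. DMSO stocks (1 mg/mL) diluted in medium. Cells (1×10^4/well) exposed to increasing concentrations for 24 h at 37°C, then counted electronically. IC50 is 50% growth inhibition vs untreated controls. Duplicate cultures per concentration, repeated experiments, mean ± SE.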

In assay [2] the test system is murine lymphocytic L1210 leukemia cells. The assay is described as follows: Cell proliferation analysis, L1210 cells. Type of assay: cell-based. Conditions: for IC50: Mus musculus, L1210, 24 h, read-out: IC50 L1210. In outline: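 Murine L1210 cells maintained at 1×10^6 cells/mL in RPMI 1640 with 10% FCS, 2 mM L-glutamine, […] and penicillin/streptomycin (37 °C, 5% CO2). DMSO stocks (1 mg/mL) diluted in medium. 1×10^4 cells/well exposed to increasing concentrations for 24 h at 37 °C; cell number/mL counted on a Coulter counter. IC50 relative to untreated controls, duplicate cultures per concentration, mean ± SE of ≥3 independent experiments.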

As to `COc1cc(C(=O)c2oc3ccccc3c2NC(C)=O)cc(OC)c1OC` [Compound 3a, N-[2-(3,4,5-Trimethoxybenzoyl)-1-benzofuran-3-yl]acetamide], the IC50 in assay [1] is above 100 µM. On the same count and under the same terms, to `COc1cc(C(=O)c2sc3c(C)cccc3c2NC(=O)CBr)cc(OC)c1OC` [Compound 3aa, 2-Bromo-N-[7-methyl-2-(3,4,5-trimethoxybenzoyl)-1-benzothien-3-yl]acetamide] belongs 0.49 ± 0.08 µM; to `COc1cc(C(=O)c2sc3c(C)cccc3c2NC(=O)CI)cc(OC)c1OC` [Compound 3ab, 2-Iodo-N-[7-methyl-2-(3,4,5-trimethoxybenzoyl)-1-benzothien-3-yl]acetamide], 0.55 ± 0.01 µM. Turning to `COc1cc(C(=O)c2oc3ccccc3c2NC(=O)CCl)cc(OC)c1OC` [Compound 3b, 2-Chloro-N-[2-(3,4,5-trimethoxybenzoyl)-1-benzofuran-3-yl]acetamide], in assay [1], the IC50 was 45.8 ± 1.5 µM. On to `COc1cc(C(=O)c2oc3ccccc3c2NC(=O)CBr)cc(OC)c1OC` [Compound 3c, 2-Bromo-N-[2-(3,4,5-trimethoxybenzoyl)-1-benzofuran-3-yl]acetamide], for which the IC50 is 4.56 ± 0.64 µM in assay [2] and 12.8 ± 0.51 µM in assay [1]. On to `COc1cc(C(=O)c2oc3ccccc3c2NC(=O)CI)cc(OC)c1OC` [Compound 3d, 2-Iodo-N-[2-(3,4,5-trimethoxybenzoyl)-1-benzofuran-3-yl]acetamide], for which, in assay [1], the IC50 turned out to be 2.21 ± 0.09 µM. In addition, the “fold more potent than the bromine 3c” value in assay [1] (antiproliferative activity, K562 and L1210 cells) is given as 6 fold. For the compound `COc1ccc2oc(C(=O)c3cc(OC)c(OC)c(OC)c3)c(NC(C)=O)c2c1` [Compound 3e, N-[5-Methoxy-2-(3,4,5-trimethoxybenzoyl)-1-benzofuran-3-yl]acetamide], the IC50 in assay [1] was determined as 58.1 ± 1.3 µM. Still for that read-out and setting: for `COc1ccc2oc(C(=O)c3cc(OC)c(OC)c(OC)c3)c(NC(=O)CCl)c2c1` [Compound 3f, 2-Chloro-N-[5-methoxy-2-(3,4,5-trimethoxy-benzoyl)-1-benzofuran-3-yl]acetamide] the value was 60.9 ± 2.4 µM; for `COc1ccc2oc(C(=O)c3cc(OC)c(OC)c(OC)c3)c(NC(=O)CBr)c2c1` [Compound 3g, 2-Bromo-N-[5-methoxy-2-(3,4,5-trimethoxybenzoyl)-1-benzofuran-3-yl]acetamide], 53.4 ± 2.6 µM.

As for `COc1ccc2oc(C(=O)c3cc(OC)c(OC)c(OC)c3)c(NC(=O)CI)c2c1` [Compound 3h, 2-Iodo-N-[5-methoxy-2-(3,4,5-trimethoxybenzoyl)-1-benzofuran-3-yl]acetamide], the IC50 in assay [2] came to 0.52 ± 0.03 µM; in assay [1], 49.2 ± 1.8 µM. Consider `COc1cc(C(=O)c2oc3c(OC)cccc3c2NC(C)=O)cc(OC)c1OC` [Compound 3m, N-[7-Methoxy-2-(3,4,5-trimethoxybenzoyl)-1-benzofuran-3-yl]acetamide], for which, in assay [1], the IC50 is 48.1 ± 2.6 µM. Same read-out and setting: to `COc1cc(C(=O)c2oc3c(OC)cccc3c2NC(=O)CCl)cc(OC)c1OC` [Compound 3n, 2-Chloro-N-[7-methoxy-2-(3,4,5-trimethoxybenzoyl)-1-benzofuran-3-yl]acetamide] belongs 82.7 ± 5.6 µM.

For `COc1cc(C(=O)c2oc3c(OC)cccc3c2NC(=O)CBr)cc(OC)c1OC` [Compound 3o, 2-Bromo-N-[7-methoxy-2-(3,4,5-trimethoxybenzoyl)-1-benzofuran-3-yl]acetamide], the half-inhibitory concentration (IC50) in assay [1] was above 100 µM. Turning to `COc1cc(C(=O)c2oc3c(OC)cccc3c2NC(=O)CI)cc(OC)c1OC` [Compound 3p, 2-Iodo-N-[7-methoxy-2-(3,4,5-trimethoxybenzoyl)-1-benzofuran-3-yl]acetamide], the IC50 in assay [2] is 42.8 ± 3.77 µM; in assay [1] it was 6.96 ± 1.12 µM. As to `COc1cc(C(=O)c2sc3ccccc3c2NC(C)=O)cc(OC)c1OC` [Compound 3q, N-[2-(3,4,5-Trimethoxybenzoyl)-1-benzothien-3-yl] acetamide], the IC50 in assay [1] was 0.63 ± 0.04 µM.

With `COc1cc(C(=O)c2sc3ccccc3c2NC(=O)CCl)cc(OC)c1OC` [Compound 3r, 2-Chloro-N-[2-(3,4,5-trimethoxybenzoyl)-1-benzothien-3-yl]acetamide], the IC50 in assay [1] was determined as 0.6 ± 0.02 µM. On to `COc1cc(C(=O)c2sc3ccccc3c2NC(=O)CBr)cc(OC)c1OC` [Compound 3s, 2-Bromo-N-[2-(3,4,5-trimethoxybenzoyl)-1-benzothien-3-yl]acetamide], for which the results for the concentration for half-maximal inhibition (IC50) in assay [2] and in assay [1] were 0.5 ± 0.01 µM and 0.61 ± 0.04 µM, respectively. For `COc1cc(C(=O)c2sc3ccccc3c2NC(=O)CI)cc(OC)c1OC` [Compound 3t, 2-Iodo-N-[2-(3,4,5-trimethoxybenzoyl)-1-benzothien-3-yl]acetamide], in that order: 0.58 ± 0.09 µM and 0.76 ± 0.02 µM. As to `COc1cc(C(=O)c2sc3cc(C)ccc3c2NC(C)=O)cc(OC)c1OC` [Compound 3u, N-[6-Methyl-2-(3,4,5-trimethoxybenzoyl)-1-benzothien-3-yl]acetamide], the IC50 in assay [1] is 0.7 ± 0.01 µM. Turning to `COc1cc(C(=O)c2sc3cc(C)ccc3c2NC(=O)CCl)cc(OC)c1OC` [Compound 3v, 2-Chloro-N-[6-methyl-2-(3,4,5-trimethoxybenzoyl)-1-benzothien-3-yl]acetamide], the IC50 in assay [1] was 0.08 µM. Still for that read-out and setting: to `COc1cc(C(=O)c2sc3cc(C)ccc3c2NC(=O)CBr)cc(OC)c1OC` [Compound 3w, 2-Bromo-N-[6-methyl-2-(3,4,5-trimethoxybenzoyl)-1-benzothien-3-yl]acetamide] belongs 0.5 ± 0.08 µM. Take `COc1cc(C(=O)c2sc3cc(C)ccc3c2NC(=O)CI)cc(OC)c1OC` [Compound 3x, 2-Iodo-N-[6-methyl-2-(3,4,5-trimethoxybenzoyl)-1-benzothien-3-yl]acetamide]: the values for the IC50 in assay [2] and in assay [1] were 0.44 ± 0.07 µM and 0.61 ± 0.01 µM, respectively.

Regarding `COc1cc(C(=O)c2sc3c(C)cccc3c2NC(C)=O)cc(OC)c1OC` [Compound 3y, N-[7-Methyl-2-(3,4,5-trimethoxybenzoyl)-1-benzothien-3-yl]acetamide], the IC50 in assay [1] came to 0.032 µM. On to `COc1cc(C(=O)c2sc3c(C)cccc3c2NC(=O)CCl)cc(OC)c1OC` [Compound 3z, 2-Chloro-N-[7-methyl-2-(3,4,5-trimethoxybenzoyl)-1-benzothien-3-yl]acetamide], for which the IC50 in assay [2] was 0.05 µM; in assay [1] it was 0.04 ± 0.02 µM.

On to `COc1cc(C(=O)c2oc3ccccc3c2NC(=O)CO[N+](=O)[O-])cc(OC)c1OC` [Compound 4a, 2-Oxo-2-{[2-(3,4,5-trimethoxybenzoyl)-1-benzofuran-3-yl]amino}ethyl nitrate], for which the IC50 in assay [1] is 31.4 ± 1 µM.

With `COc1cc(C(=O)c2sc3ccccc3c2NC(=O)CO[N+](=O)[O-])cc(OC)c1OC` [Compound 4b, 2-Oxo-2-{[2-(3,4,5-trimethoxybenzoyl)-1-benzothien-3-yl]amino}ethyl nitrate], the IC50 in assay [1] was 0.55 ± 0.05 µM. Take `COc1cc(C(=O)c2sc3cc(C)ccc3c2NC(=O)CO[N+](=O)[O-])cc(OC)c1OC` [Compound 4c, 2-{[6-Methyl-2-(3,4,5-trimethoxybenzoyl)-1-benzothien-3-yl]amino}-2-oxoethyl nitrate]: the IC50 was 0.28 ± 0.03 µM in assay [2] and 0.03 ± 0.02 µM in assay [1]. Further, the “fold increase in potency relative to 4b” value in assay [1] (against K562 cells) is reported as 20 fold. On to `COc1cc(C(=O)c2sc3c(C)cccc3c2NC(=O)CO[N+](=O)[O-])cc(OC)c1OC` [Compound 4d, 2-{[7-Methyl-2-(3,4,5-trimethoxybenzoyl)-1-benzothien-3-yl]amino}-2-oxoethyl nitrate], for which the “fold more potent than 4c” value in assay [2] (against L1210 cells) is “about 5 fold”. Further, the IC50 in assay [1] turned out to be 0.05 ± 0.01 µM. Regarding `C=C(Br)C(=O)Nc1c(C(=O)c2cc(OC)c(OC)c(OC)c2)oc2ccccc12` [Compound 5a, 2-Bromo-N-[2-(3,4,5-trimethoxybenzoyl)-1-benzofuran-3-yl]acrylamide], the IC50 in assay [2] is 0.53 µM; in assay [1], 5.1 ± 0.07 µM. Moreover, the “fold more active than amino counterpart 2a” value in assay [2] (against L1210 cells) is recorded as 60 fold. Take `C=C(Br)C(=O)Nc1c(C(=O)c2cc(OC)c(OC)c(OC)c2)oc2ccc(OC)cc12` [Compound 5b, 2-Bromo-N-[5-methoxy-2-(3,4,5-trimethoxybenzoyl)-1-benzofuran-3-yl]acrylamide]: in assay [1], the IC50 is above 100 µM.

In the case of `C=C(Br)C(=O)Nc1c(C(=O)c2cc(OC)c(OC)c(OC)c2)oc2cc(OC)ccc12` [Compound 5c, 2-Bromo-N-[6-methoxy-2-(3,4,5-trimethoxybenzoyl)-1-benzofuran-3-yl]acrylamide], in assay [1], the IC50 came out at 25.9 ± 2.3 µM. `C=C(Br)C(=O)Nc1c(C(=O)c2cc(OC)c(OC)c(OC)c2)oc2c(OC)cccc12` [Compound 5d, 2-Bromo-N-[7-methoxy-2-(3,4,5-trimethoxybenzoyl)-1-benzofuran-3-yl]acrylamide]: the IC50 in assay [2] was 26.8 ± 3.2 µM; in assay [1], 55.9 ± 4.6 µM. As for `C=C(Br)C(=O)Nc1c(C(=O)c2cc(OC)c(OC)c(OC)c2)sc2ccccc12` [Compound 5e, 2-Bromo-N-[2-(3,4,5-trimethoxybenzoyl)-1-benzothien-3-yl]acrylamide], the IC50 in assay [1] worked out at 0.58 ± 0.03 µM. Consider `C=C(Br)C(=O)Nc1c(C(=O)c2cc(OC)c(OC)c(OC)c2)sc2cc(C)ccc12` [Compound 5f, 2-Bromo-N-[6-methyl-2-(3,4,5-trimethoxybenzoyl)-1-benzothien-3-yl]acrylamide], for which the figures for the IC50 in assay [2] and in assay [1] were 0.059 µM and 0.94 ± 0.06 µM, respectively. Take `C=C(Br)C(=O)Nc1c(C(=O)c2cc(OC)c(OC)c(OC)c2)sc2c(C)cccc12` [Compound 5g, 2-Bromo-N-[7-methyl-2-(3,4,5-trimethoxybenzoyl)-1-benzothien-3-yl]acrylamide]: the IC50 in assay [1] amounted to 0.49 ± 0.03 µM.
